Reference: ChEMBL document CHEMBL1139765, “Synthesis, resolution, and antiplatelet activity of 3-substituted 1(3H)-isobenzofuranone” (2007)

Tests used:
Plasma [1] = experiment: Antiplatelet activity in human platelet rich plasma assessed as inhibition of arachidonic acid-induced platelet aggregation; assay type: functional
Summary of the method: (§1)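 PRP was prepared from whole blood of healthy volunteers. Compounds were added to PRP at 10, 20, 50 and 100, with aspirin at 5 as reference and PEG-400 as vehicle control. Aggregation was induced with ADP or arachidonic acid, and IE50 was derived from the concentration series.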

Plasma [2] = experiment: Antiplatelet activity in human platelet rich plasma assessed as inhibition of ADP-induced platelet aggregation; assay type: functional; summary of the method: as §1

SMILES | IE50 (Plasma [1]) | IE50 (Plasma [2])
C/C=C1\OC(=O)c2ccccc21 | 16 µM | –
CCCCCC1OC(=O)c2ccccc21 (configuration not stated) | 16.4 µM | 180 µM
CCCCCCC[C@@H]1OC(=O)c2ccccc21 | 18.7 µM | 176 µM
CCCCC[C@@H]1OC(=O)c2ccccc21 | 17.9 µM | 203 µM
CCCC[C@@H]1OC(=O)c2ccccc21 [(3S)-BUTYLPHTHALIDE] | 16.1 µM | 193 µM
CCCCCCCC1OC(=O)c2ccccc21 (configuration not stated) | 16.1 µM | 153 µM
CC(C)CCC1OC(=O)c2ccccc21 (configuration not stated) | 15.4 µM | 201 µM
CCC[C@@H]1OC(=O)c2ccccc21 | 16.9 µM | 142 µM
CC(C)CC[C@H]1OC(=O)c2ccccc21 | 14.3 µM | 116 µM
CC/C=C1\OC(=O)c2ccccc21 | 16.1 µM | 171 µM
CCCCC[C@H]1OC(=O)c2ccccc21 | 15.1 µM | 178 µM
CC(=O)Oc1ccccc1C(=O)O [ASPIRIN] | 12.3 µM | 118 µM
CC[C@@H]1OC(=O)c2ccccc21 | 16.9 µM | 209 µM
CCCCC/C=C1\OC(=O)c2ccccc21 | 17.1 µM | 243 µM
CCCCCCC1OC(=O)c2ccccc21 (configuration not stated) | 15.8 µM | 220 µM
CCCC[C@H]1OC(=O)c2ccccc21 | 13.2 µM | 94.7 µM
CCCC1OC(=O)c2ccccc21 (configuration not stated) | 14.9 µM | 133 µM
CCCCCC/C=C1\OC(=O)c2ccccc21 | 18 µM | 289 µM
CCCCCC[C@@H]1OC(=O)c2ccccc21 | 18.5 µM | 217 µM
CCCCCC[C@H]1OC(=O)c2ccccc21 | 14.4 µM | 139 µM
CCC/C=C1\OC(=O)c2ccccc21 [Z-butylidenephthalide] | 16.1 µM | 204 µM
CCC1OC(=O)c2ccccc21 (configuration not stated) | 15.2 µM | 164 µM
CC[C@H]1OC(=O)c2ccccc21 | 14.1 µM | 114 µM
CCC[C@H]1OC(=O)c2ccccc21 | 13.8 µM | 112 µM
CCCC/C=C1\OC(=O)c2ccccc21 | 17.6 µM | 201 µM
CCCCCCC[C@H]1OC(=O)c2ccccc21 | 14.7 µM | 143 µM
CC(C)C/C=C1\OC(=O)c2ccccc21 | 17.9 µM | 204 µM
CCCCC1OC(=O)c2ccccc21 (stereo not drawn) [RAC-3-N-BUTYLPHTHALIDE] | 14.5 µM | 170 µM
CC(C)CC[C@@H]1OC(=O)c2ccccc21 | 17.2 µM | 207 µM
